Laboratory results published in ChEMBL document CHEMBL1629689, “Cross-resistance to nitro drugs and implications for treatment of human African trypanosomiasis” (Antimicrob Agents Chemother, 2010).
Values after ≈ are worked out from the molar mass of the structure shown. Active and inactive are the calls of the source. The calls are words filed in the database; no cut-off is given here.

Key:
Trypanosoma brucei [1] = test: Antimicrobial activity against Trypanosoma brucei; assay type: functional, organism-based
How it was run: (§1)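 T. brucei bloodstream-form single-marker S427 (wild type) and cloned nifurtimox-resistant lines, cultured at 37°C in HMI9-T with 2.5 µg/ml G418. Growth inhibition measured, data corrected for background cell density and expressed as % of untreated cells. EC50 from a two-parameter fit with slope factor. At least three independent experiments; weighted means ± weighted SD.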

Trypanosoma brucei [2] = test: Antimicrobial activity against Trypanosoma brucei NfxR1; assay type: functional, organism-based; how it was run: as §1
Trypanosoma brucei [3] = test: Antimicrobial activity against Trypanosoma brucei NfxR2; assay type: functional, organism-based; how it was run: as §1
Trypanosoma brucei [4] = test: Selectivity ratio of EC50 for Trypanosoma brucei NfxR1 to EC50 for Trypanosoma brucei; assay type: functional
How it was run: (§2)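 Resistance factor taken as EC50 for resistant cells divided by EC50 for wild-type S427 bloodstream T. brucei, both from the same in vitro growth-inhibition assay. EC50 values come from at least three independent experiments.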

Trypanosoma brucei [5] = test: Selectivity ratio of EC50 for Trypanosoma brucei NfxR2 to EC50 for Trypanosoma brucei; assay type: functional; how it was run: as §2
Blood [6] = test: Metabolic stability in blood of NMRI mouse assessed as accumulation of sulfone metabolite at 200 mg/kg, po measured after 8 hrs; settings: in vivo
Blood [7] = test: Metabolic stability in blood of NMRI mouse assessed as accumulation of sulfoxide metabolite at 200 mg/kg, po measured after 2 hrs; assay type: ADME, organism-based; set-up: dose 200 mg/kg, route oral; settings: in vivo
How it was run: (§3)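 Single oral dose of 200 mg/kg to NMRI mice, vehicle 10% DMSO in peanut oil. Tail-vein blood (10 µl) taken into water at 0.25, 0.5, 1, 2, 4, 6 and 8 h. Samples extracted by acetonitrile protein precipitation with internal standard. Parent and sulfoxide and sulfone metabolites measured by UPLC-MS/MS (positive ESI, MRM). Triplicate measurements.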

[8] = Cmax in NMRI mouse at 200 mg/kg, po after 15 mins; assay type: ADME, organism-based; set-up: dose 200 mg/kg, route oral; settings: in vivo; how it was run: as §3
[9] = Fraction unbound in plasma of NMRI mouse at 200 mg/kg, po; assay type: ADME, organism-based; set-up: dose 200 mg/kg, route oral
Trypanosoma brucei [10] = test: Antimicrobial activity against Trypanosoma brucei wild type
Trypanosoma brucei [11] = test: Antimicrobial activity against Trypanosoma brucei NfxR1 infected in dosed NMRI administered QD for 3 days measured on day 6 by neubuaer hemocytometry
Trypanosoma brucei [12] = test: Antimicrobial activity against wild type Trypanosoma brucei infected in dosed NMRI administered QD for 3 days measured on day 6 by neubuaer hemocytometry
Trypanosoma brucei [13] = test: Antimicrobial activity against wild type Trypanosoma brucei infected NMRI assessed as cure rate at 50 mg/kg, QD for 3 days measured on day 6 by neubuaer hemocytometry
Trypanosoma brucei [14] = test: Antimicrobial activity against Trypanosoma brucei NfxR1 infected in mouse assessed as decrease in parasitemia level at 200 mg/kg, QD for 3 days measured on day 60 by neubuaer hemocytometry
[15] = tested on: Trypanosoma brucei gambiense; test: Antimicrobial activity against Trypanosoma brucei gambiense
Trypanosoma brucei [16] = settings: NfxR1, 100 mg/kg
Trypanosoma brucei [17] = test: animal or person; settings: in Mus musculus, ip, 96 h
Trypanosoma brucei [18] = test: Antimicrobial activity against Trypanosoma brucei wild type; remark: listed apart in the source

| SMILES | EC50 (Trypanosoma brucei [1]) [µM] | EC50 (Trypanosoma brucei [2]) [µM] | EC50 (Trypanosoma brucei [3]) [µM] | Ratio EC50 (Trypanosoma brucei [4]) | Ratio EC50 (Trypanosoma brucei [5]) | further results |
| --- | --- | --- | --- | --- | --- | --- |
| N=C(N)c1ccc(OCCCCCOc2ccc(C(=N)N)cc2)cc1 [PENTAMIDINE] | 0.00095 | 0.0026 | 0.0017 | 3 | 2 | – |
| Cn1c([N+](=O)[O-])cnc1COc1ccc(S(C)(=O)=O)cc1 [FEXINIDAZOLE SULFONE] | 0.62 | 9.6 | 9.5 | 15 | 15 | Stability (Blood [6]): 55000 ng/mL |
| Cn1c([N+](=O)[O-])cnc1COc1ccc([S+](C)[O-])cc1 (configuration not stated) [FEXINIDAZOLE SULFOXIDE] | 1.4 | 18.4 | 21 | 13 | 15 | – |
| NC(=O)c1cc(N2CC2)c([N+](=O)[O-])cc1[N+](=O)[O-] [TRETAZICAR] | 0.54 | 8 | 10.2 | 15 | 19 | – |
| CSc1ccc(OCc2ncc([N+](=O)[O-])n2C)cc1 [FEXINIDAZOLE] | – | – | – | – | – | Stability (Blood [7]): 40000 ng/mL; Cmax [8]: 961 ng/mL; fraction unbound [9]: 0.147; MIC (Trypanosoma brucei [10]): 17.7 µM (≈ 4.94 µg/mL); ED50 (Trypanosoma brucei [11]): 171 mg/kg; ED50 (Trypanosoma brucei [12]): 21 mg/kg; Activity (Trypanosoma brucei [13]): 100%; inhibition (Trypanosoma brucei [14]): inactive |
| NCCCC(N)(C(=O)O)C(F)F (configuration not stated) [EFLORNITHINE] | 16.4 | 11.9 | 11.5 | 1 | 1 | – |
| O=C(Cn1ccnc1[N+](=O)[O-])NCc1ccccc1 [BENZNIDAZOLE] | 30 | 154 | 155 | 5 | 5 | – |
| CC1CS(=O)(=O)CCN1/N=C/c1ccc([N+](=O)[O-])o1 (configuration not stated) [NIFURTIMOX] | – | – | – | – | – | EC50 [15]: 0.26 µM; inhibition (Trypanosoma brucei [16]): inactive; ED50 (Trypanosoma brucei [17]): 36.7 mg/kg; ED99 (Trypanosoma brucei [17]): 128 mg/kg; MIC (Trypanosoma brucei [18]): 15.2 µM (≈ 4.37 µg/mL) |

Now from value to molecule, other results behind:

| EC50 (Trypanosoma brucei [1]) [µM] | EC50 (Trypanosoma brucei [2]) [µM] | EC50 (Trypanosoma brucei [3]) [µM] | SMILES | Ratio EC50 (Trypanosoma brucei [4]) | Ratio EC50 (Trypanosoma brucei [5]) | further results |
| --- | --- | --- | --- | --- | --- | --- |
| 37.8 | 30.5 | 30.8 | O=[N+]([O-])c1cn2c(n1)OC[C@@H](OCc1ccc(OC(F)(F)F)cc1)C2 [PRETOMANID] | 1 | 1 | – |
| 0.31 | 3.7 | 3.7 | NC(=O)N/N=C/c1ccc([N+](=O)[O-])o1 [NITROFURAZONE] | 12 | 12 | – |
| > 500 | > 500 | > 500 | Cc1ncc([N+](=O)[O-])n1CCO [METRONIDAZOLE] | – | – | – |
